Test results published in ChEMBL document CHEMBL3739255, “Novel Series of Dihydropyridinone P2X7 Receptor Antagonists” (J Med Chem, 2015).

Legend:
P2X purinoceptor 7 [1] = target: T1, P2X purinoceptor 7 (Homo sapiens, UniProt Q99572); experiment: Antagonist activity at human P2X7R expressed in BzATP-stimulated human 1321N1 cells incubated for 20 mins followed by BzATP stimulation measured every 1 sec for 60 secs followed by 3 sec intervals for 4 mins by FLIPR Ca2+ assay in presence of ionomycin; assay type: cell-based
T1 sequence (Q99572 whole entry): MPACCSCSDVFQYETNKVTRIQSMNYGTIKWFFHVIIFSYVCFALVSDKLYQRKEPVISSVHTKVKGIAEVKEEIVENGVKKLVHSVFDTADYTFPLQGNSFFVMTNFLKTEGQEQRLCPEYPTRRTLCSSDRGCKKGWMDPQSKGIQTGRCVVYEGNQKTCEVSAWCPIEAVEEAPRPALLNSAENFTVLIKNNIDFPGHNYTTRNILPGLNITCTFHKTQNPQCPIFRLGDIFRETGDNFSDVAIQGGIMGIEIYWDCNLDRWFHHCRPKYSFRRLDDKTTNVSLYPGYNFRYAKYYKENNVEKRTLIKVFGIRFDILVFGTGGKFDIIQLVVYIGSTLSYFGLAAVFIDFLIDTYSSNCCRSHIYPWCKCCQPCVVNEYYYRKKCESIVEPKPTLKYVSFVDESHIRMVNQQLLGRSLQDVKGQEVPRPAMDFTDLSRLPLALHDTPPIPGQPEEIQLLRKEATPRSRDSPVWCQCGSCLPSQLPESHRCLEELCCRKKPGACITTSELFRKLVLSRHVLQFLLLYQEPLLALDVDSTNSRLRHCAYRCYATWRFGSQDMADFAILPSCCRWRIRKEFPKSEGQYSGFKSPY
Method in brief: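 1321N1 cells stably expressing human P2X7R, stimulated with BzATP; calcium flux read on FLIPR. IC50 is the mean of n ≥ 2 runs, each including a positive control.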

[2] = target: 5-hydroxytryptamine receptor 1A (Homo sapiens) (UniProt P08908); experiment: Inhibition of human 5-HT1A receptor at 10 uM
Method in brief: (§1)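 Commercial receptor scan across a 78-target panel, with percent inhibition measured at a test concentration of 10 uM.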

[3] = target: 5-hydroxytryptamine receptor 3A (Homo sapiens) (UniProt P46098); experiment: Inhibition of human 5-HT3 receptor at 10 uM; method in brief: as §1
[4] = target: 5-hydroxytryptamine receptor 6 (Homo sapiens) (UniProt P50406); experiment: Inhibition of human 5-HT6 receptor at 10 uM by radioligand binding assay; method in brief: as §1
Rattus norvegicus [5] = organism: Rattus norvegicus; experiment: Inhibition of rat bombesin receptor at 10 uM
Method in brief: (§2)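 Single-concentration screen at 10 uM in a commercial 78-receptor panel run by CEREP; results are given as % inhibition.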

[6] = target: C-X-C chemokine receptor type 2 (Homo sapiens) (UniProt P25025); experiment: Inhibition of human CXCR2 at 10 uM by radioligand binding assay; method in brief: as §1
[7] = target: Melatonin receptor type 1A (Homo sapiens) (UniProt P48039); experiment: Inhibition of human melatonin receptor type 1A at 10 uM
Chain of Melatonin receptor type 1A (Homo sapiens) (P48039 whole entry): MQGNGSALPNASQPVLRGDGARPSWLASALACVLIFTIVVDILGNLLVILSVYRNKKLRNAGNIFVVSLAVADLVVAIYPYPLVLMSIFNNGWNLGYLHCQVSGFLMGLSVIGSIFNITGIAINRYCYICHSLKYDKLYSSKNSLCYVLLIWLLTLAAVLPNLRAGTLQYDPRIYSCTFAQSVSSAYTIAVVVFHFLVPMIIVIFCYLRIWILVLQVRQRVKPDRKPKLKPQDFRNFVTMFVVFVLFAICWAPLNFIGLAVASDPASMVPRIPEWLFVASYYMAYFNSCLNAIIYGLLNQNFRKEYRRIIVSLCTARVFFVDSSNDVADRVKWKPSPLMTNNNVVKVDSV
Method in brief: (§3)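 Outsourced broad receptor-screening panel of 78 targets, each tested at a single 10 uM concentration; read-out is percent inhibition. Detailed conditions are given only in the Supporting Information.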

[8] = Metabolic stability in human plasma; assay type: ADME, cell-free; settings: read-out: Stability (converted)
Method in brief: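 Compound incubated in human plasma for 4 h and monitored for degradation.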

[9] = target: Translocator protein (Rattus norvegicus) (UniProt P16257); experiment: Inhibition of rat peripheral type benzodiazepine receptor at 10 uM by radioligand binding assay; method in brief: as §2
Chain of Translocator protein (Rattus norvegicus) (P16257 whole entry, looked up): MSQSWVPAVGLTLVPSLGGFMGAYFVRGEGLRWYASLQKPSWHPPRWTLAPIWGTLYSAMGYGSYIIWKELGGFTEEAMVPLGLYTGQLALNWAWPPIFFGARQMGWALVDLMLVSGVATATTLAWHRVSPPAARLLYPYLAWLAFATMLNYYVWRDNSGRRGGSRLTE

Rattus norvegicus [10] = organism: Rattus norvegicus; experiment: Inhibition of rat GABA-chloride channel receptor at 10 uM by radioligand binding assay; method in brief: as §3
P2X purinoceptor 7 [11] = target: T1, P2X purinoceptor 7; experiment: Antagonist activity at P2X7R in human whole blood assessed as inhibition of LPS-induced IL-1beta production incubated for 30 mins followed by ATP addition for 30 mins by ELISA assay; assay type: tissue-based
[12] = target: Muscarinic acetylcholine receptor M4 (Homo sapiens) (UniProt P08173); experiment: Inhibition of human muscarinic M4 receptor at 10 uM; method in brief: as §3
Chain of Muscarinic acetylcholine receptor M4 (Homo sapiens) (P08173 whole entry): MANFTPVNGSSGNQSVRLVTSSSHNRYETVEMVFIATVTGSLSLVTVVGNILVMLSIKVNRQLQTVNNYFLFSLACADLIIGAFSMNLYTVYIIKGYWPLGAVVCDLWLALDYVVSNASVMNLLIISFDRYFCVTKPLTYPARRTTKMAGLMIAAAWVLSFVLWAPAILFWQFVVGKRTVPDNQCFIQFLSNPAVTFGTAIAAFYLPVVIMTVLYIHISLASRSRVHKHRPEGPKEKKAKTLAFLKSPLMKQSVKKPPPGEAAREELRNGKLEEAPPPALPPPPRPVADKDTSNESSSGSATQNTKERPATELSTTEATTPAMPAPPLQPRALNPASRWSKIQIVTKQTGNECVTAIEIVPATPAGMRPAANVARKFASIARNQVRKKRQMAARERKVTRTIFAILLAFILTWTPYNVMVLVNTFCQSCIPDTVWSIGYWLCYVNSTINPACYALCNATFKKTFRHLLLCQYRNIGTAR

[13] = target: Beta-2 adrenergic receptor (Homo sapiens) (UniProt P07550); experiment: Inhibition of human beta2-adrenoceptor at 10 uM by radioligand binding assay; method in brief: as §3
Liver microsome [14] = experiment: Drug metabolism in human liver microsomes assessed as hydrolysis of amide bond; assay type: ADME
Rattus norvegicus [15] = organism: Rattus norvegicus; experiment: Inhibition of rat P2Y purinoceptor at 10 uM by radioligand binding assay; method in brief: as §3
[16] = target: Somatostatin receptor (Mus musculus) (UniProt P30935+O08858+P30875+P30873+P49660); experiment: Inhibition of mouse somatostatin receptor at 10 uM by radioligand binding assay; assay type: protein assay; method in brief: as §3
Chain of Somatostatin receptor (Mus musculus) (P30935 whole entry): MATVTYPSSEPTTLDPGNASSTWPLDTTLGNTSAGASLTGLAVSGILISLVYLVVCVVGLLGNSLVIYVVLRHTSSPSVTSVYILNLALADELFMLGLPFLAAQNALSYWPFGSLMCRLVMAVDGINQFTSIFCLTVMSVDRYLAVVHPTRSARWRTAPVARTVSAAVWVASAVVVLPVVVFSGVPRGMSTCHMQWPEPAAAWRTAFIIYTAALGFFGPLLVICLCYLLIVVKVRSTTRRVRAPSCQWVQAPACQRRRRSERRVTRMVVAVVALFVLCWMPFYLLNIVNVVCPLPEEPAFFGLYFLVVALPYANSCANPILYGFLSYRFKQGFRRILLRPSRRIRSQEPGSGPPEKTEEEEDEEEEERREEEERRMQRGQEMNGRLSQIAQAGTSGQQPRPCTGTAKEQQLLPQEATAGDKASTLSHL
Chain of Somatostatin receptor (Mus musculus) (O08858 whole entry): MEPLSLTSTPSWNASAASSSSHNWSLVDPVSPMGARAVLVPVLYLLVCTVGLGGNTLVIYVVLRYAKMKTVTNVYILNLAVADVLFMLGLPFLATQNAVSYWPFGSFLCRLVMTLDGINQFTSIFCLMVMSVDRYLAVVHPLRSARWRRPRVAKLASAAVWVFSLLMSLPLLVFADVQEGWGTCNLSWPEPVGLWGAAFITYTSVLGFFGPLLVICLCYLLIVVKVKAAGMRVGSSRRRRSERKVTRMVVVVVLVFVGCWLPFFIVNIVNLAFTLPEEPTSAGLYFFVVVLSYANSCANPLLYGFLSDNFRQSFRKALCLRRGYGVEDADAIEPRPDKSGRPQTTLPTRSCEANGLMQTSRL
Chain of Somatostatin receptor (Mus musculus) (P30875 whole entry): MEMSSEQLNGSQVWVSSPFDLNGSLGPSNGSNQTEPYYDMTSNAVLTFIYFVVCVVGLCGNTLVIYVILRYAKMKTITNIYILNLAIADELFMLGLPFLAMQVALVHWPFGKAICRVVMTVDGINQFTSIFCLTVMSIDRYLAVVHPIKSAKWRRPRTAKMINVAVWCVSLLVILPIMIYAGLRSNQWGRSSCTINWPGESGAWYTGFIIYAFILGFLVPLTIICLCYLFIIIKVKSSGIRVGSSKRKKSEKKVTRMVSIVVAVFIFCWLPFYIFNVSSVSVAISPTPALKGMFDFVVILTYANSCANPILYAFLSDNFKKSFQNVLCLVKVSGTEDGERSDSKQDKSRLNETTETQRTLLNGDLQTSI
Chain of Somatostatin receptor (Mus musculus) (P30873 whole entry): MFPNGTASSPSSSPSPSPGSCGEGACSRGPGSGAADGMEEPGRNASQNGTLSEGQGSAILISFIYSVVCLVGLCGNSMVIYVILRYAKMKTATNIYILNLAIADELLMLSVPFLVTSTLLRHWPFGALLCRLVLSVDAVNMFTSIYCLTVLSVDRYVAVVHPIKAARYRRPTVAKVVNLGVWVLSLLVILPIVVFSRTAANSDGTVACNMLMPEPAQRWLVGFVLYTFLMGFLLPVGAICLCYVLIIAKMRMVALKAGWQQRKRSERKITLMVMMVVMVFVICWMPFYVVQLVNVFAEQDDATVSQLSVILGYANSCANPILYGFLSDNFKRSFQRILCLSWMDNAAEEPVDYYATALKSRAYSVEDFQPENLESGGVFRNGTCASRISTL
Chain of Somatostatin receptor (Mus musculus) (P49660 with tags, fused parts or gaps): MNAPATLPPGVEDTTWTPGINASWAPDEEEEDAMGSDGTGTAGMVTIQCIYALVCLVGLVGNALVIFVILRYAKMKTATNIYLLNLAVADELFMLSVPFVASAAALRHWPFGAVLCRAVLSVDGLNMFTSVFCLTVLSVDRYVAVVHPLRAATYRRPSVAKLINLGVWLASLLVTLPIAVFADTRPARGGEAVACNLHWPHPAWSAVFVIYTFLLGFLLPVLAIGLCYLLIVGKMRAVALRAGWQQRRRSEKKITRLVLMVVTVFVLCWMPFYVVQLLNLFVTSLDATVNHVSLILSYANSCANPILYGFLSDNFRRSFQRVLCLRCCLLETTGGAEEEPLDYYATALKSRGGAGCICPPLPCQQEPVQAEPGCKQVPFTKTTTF

P2X purinoceptor 7 [17] = target: P2X purinoceptor 7 (Rattus norvegicus, UniProt Q64663); experiment: Antagonist activity at rat P2X7R expressed in BzATP-stimulated HEK293 cells incubated for 20 mins followed by BzATP stimulation measured every 1 sec for 60 secs followed by 3 sec intervals for 4 mins by FLIPR Ca2+ assay in presence of ionomycin; assay type: cell-based
Chain of P2X purinoceptor 7 (Rattus norvegicus, UniProt Q64663) (Q64663 whole entry): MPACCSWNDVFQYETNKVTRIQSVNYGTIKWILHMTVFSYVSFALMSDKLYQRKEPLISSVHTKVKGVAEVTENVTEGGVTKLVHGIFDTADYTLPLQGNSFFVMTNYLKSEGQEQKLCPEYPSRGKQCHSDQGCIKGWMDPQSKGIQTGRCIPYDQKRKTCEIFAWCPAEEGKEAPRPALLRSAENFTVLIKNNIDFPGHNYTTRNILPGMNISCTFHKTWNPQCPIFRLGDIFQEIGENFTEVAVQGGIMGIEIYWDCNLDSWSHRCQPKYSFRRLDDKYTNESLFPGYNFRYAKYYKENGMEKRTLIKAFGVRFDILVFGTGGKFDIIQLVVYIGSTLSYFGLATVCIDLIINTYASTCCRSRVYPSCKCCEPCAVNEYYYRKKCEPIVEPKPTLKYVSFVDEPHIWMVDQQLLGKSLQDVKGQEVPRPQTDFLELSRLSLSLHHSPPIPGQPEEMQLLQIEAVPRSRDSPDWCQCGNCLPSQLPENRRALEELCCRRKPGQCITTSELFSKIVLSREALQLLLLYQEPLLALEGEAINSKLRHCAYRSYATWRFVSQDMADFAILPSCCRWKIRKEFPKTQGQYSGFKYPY

Liver microsome [18] = experiment: Drug metabolism in rat liver microsomes assessed as GSH adduct UV peak area at 20 uM preincubated for 5 mins followed by NADPH addition measured after 60 mins by LC/MS/MS analysis relative to total area of GSH adduct, other metabolites, parent compound; assay type: ADME; settings: 1 h, BLD = below limit of detection
[19] = target: Endothelin-1 receptor (Homo sapiens) (UniProt P25101); experiment: Inhibition of human ETA receptor at 10 uM by radioligand binding assay; method in brief: as §1
Chain of Endothelin-1 receptor (Homo sapiens) (P25101 whole entry): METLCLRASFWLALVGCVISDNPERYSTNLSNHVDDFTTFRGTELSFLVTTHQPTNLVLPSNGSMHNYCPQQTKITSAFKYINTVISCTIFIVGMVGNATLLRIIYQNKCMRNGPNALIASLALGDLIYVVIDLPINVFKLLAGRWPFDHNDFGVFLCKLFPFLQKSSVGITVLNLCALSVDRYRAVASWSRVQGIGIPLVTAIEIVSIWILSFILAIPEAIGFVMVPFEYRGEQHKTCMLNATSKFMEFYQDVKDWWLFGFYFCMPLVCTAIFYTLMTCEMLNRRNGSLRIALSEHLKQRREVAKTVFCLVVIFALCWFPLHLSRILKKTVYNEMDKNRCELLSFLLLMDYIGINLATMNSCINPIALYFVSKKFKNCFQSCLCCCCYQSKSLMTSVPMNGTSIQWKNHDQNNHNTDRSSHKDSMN

[20] = target: Glucocorticoid receptor (Homo sapiens) (UniProt P04150); experiment: Inhibition of human glucocorticoid receptor at 10 uM by radioligand binding assay; method in brief: as §3
Rattus norvegicus [21] = experiment: Dose normalized AUC in rat at 2 mg/kg, po administered as single dose; assay type: ADME, organism-based; settings: in vivo
Method in brief: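 Single-dose rat PK: iv at 0.5 mg/kg and po at 2 mg/kg. n ≥ 2 animals per time point. Oral AUC normalized to dose; clearance, Vdss and half-life taken from the iv arm.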

Plasma = experiment: Drug metabolism in cynomolgus monkey plasma assessed as hydrolysis of amide bond at 10 mg/kg; assay type: ADME, organism-based, Macaca fascicularis; settings: in vivo
[22] = target: Neuropeptide Y receptor type 1 (Homo sapiens) (UniProt P25929); experiment: Inhibition of human neuropeptide Y1 receptor at 10 uM by radioligand binding assay; method in brief: as §3
[23] = Metabolic stability in human blood; assay type: ADME; settings: read-out: Stability (converted)
[24] = target: Nociceptin receptor (Homo sapiens) (UniProt P41146); experiment: Inhibition of human ORL1 receptor at 10 uM by radioligand binding assay; method in brief: as §1
Chain of Nociceptin receptor (Homo sapiens) (P41146 whole entry): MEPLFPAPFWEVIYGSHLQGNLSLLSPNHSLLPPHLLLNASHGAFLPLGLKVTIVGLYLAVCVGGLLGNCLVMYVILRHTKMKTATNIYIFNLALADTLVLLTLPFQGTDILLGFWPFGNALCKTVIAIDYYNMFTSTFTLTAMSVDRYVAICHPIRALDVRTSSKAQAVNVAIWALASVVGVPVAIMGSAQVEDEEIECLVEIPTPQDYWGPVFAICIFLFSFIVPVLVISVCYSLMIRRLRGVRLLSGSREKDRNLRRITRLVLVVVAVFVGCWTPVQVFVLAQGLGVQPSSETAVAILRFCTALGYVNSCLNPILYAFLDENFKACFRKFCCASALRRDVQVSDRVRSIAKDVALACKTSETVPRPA

[25] = target: 5-hydroxytryptamine receptor 7 (Homo sapiens) (UniProt P34969); experiment: Inhibition of human 5-HT7 receptor at 10 uM by radioligand binding assay; method in brief: as §1
[26] = target: Galanin receptor type 1 (Homo sapiens) (UniProt P47211); experiment: Inhibition of human galanin receptor 1 at 10 uM by radioligand binding assay; method in brief: as §3
[27] = target: Type-2 angiotensin II receptor (Homo sapiens) (UniProt P50052); experiment: Inhibition of human angiotensin 2 receptor 2 at 10 uM; method in brief: as §3
[28] = target: 5-hydroxytryptamine receptor 2B (Homo sapiens) (UniProt P41595); experiment: Inhibition of human 5-HT2B receptor at 10 uM by radioligand binding assay; method in brief: as §1
[29] = target: Muscarinic acetylcholine receptor M5 (Homo sapiens) (UniProt P08912); experiment: Inhibition of human muscarinic M5 receptor at 10 uM; method in brief: as §3
Chain of Muscarinic acetylcholine receptor M5 (Homo sapiens) (P08912 whole entry): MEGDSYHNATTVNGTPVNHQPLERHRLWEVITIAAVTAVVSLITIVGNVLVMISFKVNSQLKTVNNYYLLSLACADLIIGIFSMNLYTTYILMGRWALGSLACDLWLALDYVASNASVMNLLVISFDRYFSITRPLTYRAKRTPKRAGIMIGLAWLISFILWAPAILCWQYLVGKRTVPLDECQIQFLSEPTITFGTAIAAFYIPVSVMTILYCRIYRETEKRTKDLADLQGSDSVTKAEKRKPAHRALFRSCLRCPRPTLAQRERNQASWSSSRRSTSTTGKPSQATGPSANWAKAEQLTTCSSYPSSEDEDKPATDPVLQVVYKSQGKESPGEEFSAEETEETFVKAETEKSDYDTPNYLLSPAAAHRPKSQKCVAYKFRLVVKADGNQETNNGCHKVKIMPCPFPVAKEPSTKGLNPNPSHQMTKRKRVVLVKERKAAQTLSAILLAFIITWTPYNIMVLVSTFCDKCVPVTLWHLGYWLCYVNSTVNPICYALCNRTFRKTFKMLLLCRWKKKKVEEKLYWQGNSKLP

With `Cc1cc(Cl)c(OCCO)cc1NC(=O)C1=CNC(=O)C[C@H]1c1ccc(F)cc1` the IC50 (P2X purinoceptor 7 [1]) was 23 nM, the inhibition [2] was less than 30% and the inhibition [3] was less than 30%. It also gave an inhibition [4] of less than 30%, an inhibition (Rattus norvegicus [5]) of less than 30% and an inhibition [6] of less than 30%. For the same molecule, the inhibition [7] was less than 30%, the half-life [8] was 4 h and the inhibition [9] was less than 30%. It also gave an inhibition (Rattus norvegicus [10]) of less than 30%, an IC50 (P2X purinoceptor 7 [11]) of 60 nM and an inhibition [12] of less than 30%. For the same molecule, the inhibition [13] was less than 30%, the Stability (Liver microsome [14]) was “Stable” and the inhibition (Rattus norvegicus [15]) was less than 30%. The inhibition [16] was less than 30%, the IC50 (P2X purinoceptor 7 [17]) was greater than 10000 nM and the Drug metabolism (Liver microsome [18]) was “BLD”. For the same molecule, the inhibition [19] was less than 30%, the inhibition [20] was less than 30% and the AUC/dose (Rattus norvegicus [21]) was 1550 ng·h/mL/mg/kg. For the same molecule, the Stability (Plasma) was “Stable”, the inhibition [22] was less than 30% and the half-life [23] was 3 h. It also gave an inhibition [24] of less than 30%, an inhibition [25] of less than 30% and an inhibition [26] of less than 30%. It also gave an inhibition [27] of less than 30%, an inhibition [28] of less than 30% and an inhibition [29] of less than 30%.
